The list is not random: actives were taken first. Their share in the collection is about 2.3%.
Arr AP2 block = inhibitors of human beta-arrestin and AP2 interaction; FITC-arrestin peptide / GST-AP2 beads, flow cytometry; AP2 beta2 appendage carries R879A mutation; inhibition, % at 10 µM; hit rate 0.31% among 340,000; AID 504490;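 active means inhibition above a set limit, near 3 SD of compounds lacking own fluorescence, cut at about 54% in these data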;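 further: plate controls were DMSO wells for no effect and 5 µM unlabelled arrestin peptide for full effect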
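Assay system: GST-AP2 R879A bound to glutathione beads, E. coli-expressed; Medium: PBS with 0.05% Tween 20 and 0.1% BSA; Also added: fluorescein-tagged arrestin peptide at 50 nM final; Timing: 12 min plus 1 h, RT; Measured by: flow cytometry, FL1 (488/535 nm); Evaluation: percent drop in bead-associated FITC signal.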
PfHsp90 yeast 2 = inhibits growth of yeast expressing Plasmodium falciparum Hsp90. hit rate 0.32% among 310,000. S. cerevisiae expressing PfHsp90, BacTiter-Glo ATP, 48 h; yeast lacking PDR1 and PDR3 efflux regulators. inhibition, % at 9.4 µM;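 active means every replicate shows inhibition above about 80%, whatever the replicate mean, limit read from the data; inconclusive means mean inhibition reaches the set limit but some replicate falls short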;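 further: 0% = DMSO neutral controls and 100% = 20 µM radicicol positive controls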
Rtt109 Vps75 = blocks Candida albicans Rtt109/Vps75 acetyltransferase activity. Q5AAJ8. purified Rtt109/Vps75, ThioGlo CoA-SH fluorescence, 4 h. inhibition, % at 34.9 µM. hit rate 0.16% among 330,000;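 active means inhibition of at least 50% in every replicate; inconclusive means best replicate reaches 50% inhibition but some replicates fall short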
Target sequence (Q5AAJ8 whole entry, looked up): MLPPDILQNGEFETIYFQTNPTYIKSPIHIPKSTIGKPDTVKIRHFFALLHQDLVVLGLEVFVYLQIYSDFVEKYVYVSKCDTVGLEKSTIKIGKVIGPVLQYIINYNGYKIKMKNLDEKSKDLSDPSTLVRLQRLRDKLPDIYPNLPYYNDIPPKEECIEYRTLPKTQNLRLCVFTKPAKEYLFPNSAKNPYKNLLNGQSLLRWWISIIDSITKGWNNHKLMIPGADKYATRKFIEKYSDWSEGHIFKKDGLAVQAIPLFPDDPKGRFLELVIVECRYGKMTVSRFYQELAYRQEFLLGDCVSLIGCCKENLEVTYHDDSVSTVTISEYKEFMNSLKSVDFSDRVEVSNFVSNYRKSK
HIV Env fusion = blocks HIV Env-driven cell-cell fusion; HeLa-JRFL Env/CEM21 cell fusion, luciferase; inhibition, % at 12.3 µM; hit rate 1.1% among 360,000; AID 651610;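 active means mean replicate inhibition score of at least 50 and every replicate individually at or above 50; inconclusive means only one of the two criteria met; inactive means mean below 50 and not all replicates reaching 50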;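 further: 0% = plate neutral controls and 100% = maraviroc near 300 nM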
N-glyco inh = blocks N-linked glycosylation in D54 reporter cells; hit rate 0.23% among 360,000; AID 588692; reporter increase, % at 12.5 µM; D54 ERlucT glycosylation luciferase reporter, 24 h; percent of 100 nM tunicamycin response;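 active means mean luciferase reporter signal, scaled so untreated is 0 and the glycosylation-blocking control 100, at or above a set limit in every replicate; inconclusive means mean reaches the limit but not every replicate does; inactive means mean below the limit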;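 further: luciferase carries N-glycosylation sites so blocking glycosylation raises the light; 0% = median of neutral control wells and 100% = median of 100 nM tunicamycin wells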
PAX8 inh HTS = inhibitors of PAX8 transcriptional activity in RMG-I cells; RMG-I TPO-luciferase reporter, SteadyGlo, 24 h; inhibition, % at 12.6 µM; hit rate 1.2% among 360,000; AID 652154;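 active means mean replicate inhibition at least 60% with every replicate also reaching 60%; inconclusive means only one of the two criteria is met; inactive means mean below 60% and not all replicates reaching 60%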;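 further: luciferase light reporting Pax8 driven TPO promoter activity; plate controls were median of neutral control wells for no effect and mitoxantrone controls for full effect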
* hit, by the source's call; i = inactive; ? = inconclusive; · = no result given; + = active, no number; ! = not confirmed by another sample; [ ] = dose if it differs, or a comment.

SMILES	Arr AP2 block	PfHsp90 yeast 2	Rtt109 Vps75	HIV Env fusion	N-glyco inh	PAX8 inh HTS
C/C(=N\Nc1nc2ccccc2[nH]1)c1ccccn1	2	-64	3	65*	-13	68*
COc1ccc([C@H]2/C=C\CN(C(=O)C3CC3)[C@@H](C)C(=O)N2Cc2ccc(F)cc2)cc1	23	·	3	70*	0	-5
COc1c(O[C@@H]2O[C@H](CO)[C@@H](O)[C@H](O)[C@H]2O)cc2c(c1OC)-c1ccc(SC)c(=O)cc1C(NC(C)=O)CC2 (stereo partly drawn)	-1	-1	15	-16	2	-3
CC(C)NC(=O)Nc1ccc2c(c1)C(=O)N([C@H](C)CO)C[C@@H](C)[C@@H](CN(C)C(=O)CCC(F)(F)F)OCCCC[C@@H](C)O2	·	·	·	79*[16.7 µM]	·	6
CC(C)C[C@H](NC(=O)c1nc[nH]c1C(=O)N[C@@H](CC(C)C)C(=O)OCc1ccccc1)C(=O)OCc1ccccc1	2	-11	7	71*	-1	58
Clc1ccc2ccc3cccnc3c2n1	11	43	-9	-6	1	-36
CCC(OC(=O)c1ccc(S(C)(=O)=O)c([N+](=O)[O-])c1)C(=O)NC1C2CC3CC(C2)CC1C3 (stereo not drawn)	·	·	·	-108	-15	94*
C[C@@H]1CN([C@H](C)CO)C(=O)c2cc(NC(=O)Nc3ccc4c(c3)OCO4)ccc2O[C@@H](C)CCCCO[C@@H]1CN(C)C(=O)CCC(F)(F)F	·	·	·	-4[16.7 µM]	·	-30
Cc1ccc(-n2c(SCC(=O)N3CCCc4ccccc43)nnc2-c2cccnc2)c(C)c1	16	-11	-3	39	-3	-30
Nc1c2ccccc2nc2ccccc12	5	-54	i	-76	33*!	-12
CCCC(NC(=O)c1c(C)noc1C)C12CC3CC(CC(C3)C1)C2 (stereo not drawn)	3	-6	-7	60*	2	6
CCCNC(=O)N1CC2(CCN(CC3CC3)CC2)c2c(n(C)c3cc(OC)ccc23)[C@@H]1CO	·	·	·	·	·	-18
CN1C(=O)c2cc(NC(=O)Cc3cccs3)ccc2OC[C@@H]2O[C@@H](CC(=O)NCc3ccc(-c4ccccc4)cc3)CC[C@H]21	·	·	·	-427[16.7 µM]	·	66*
Cc1ccc(NC(=S)/C(C#N)=C2/Nc3ccccc3S2)cc1	·	·	·	12	5	84*
Cc1cccc2sc(N(CCCN(C)C)C(=O)CCc3ccccc3)nc12	0	-10	58*	-43	3	-2
COc1ccc(-[n+]2c(C)cc(/C=C3\Sc4ccccc4N3C)cc2C)cc1	·	-28	74*	34	7	80*
CC(C)C#Cc1cnc2c(c1)C(=O)N([C@@H](C)CO)C[C@H](C)[C@@H](CN(C)C(=O)C1CCC1)O2	·	·	·	-27[16.7 µM]	·	·
CC1CCN(CCCNC(=O)c2ccc3c(Cl)c4c(nc3c2)CCCC4)CC1	15	14	18	57*	-8	27
C[C@@H]1CN([C@H](C)CO)C(=O)c2cc(C#Cc3ccccn3)cnc2O[C@@H]1CN(C)CC1CCCC1	·	·	·	·	·	-4
CCCc1ccc(Oc2coc3cc(OCC(=O)Nc4ccccc4C)ccc3c2=O)cc1	-3	-21	4	·	-2	29
O=C1C=CC(=O)N1c1ccc(Nc2ccccc2)cc1	8	126*	-4	-6	-1	9
COc1ccc(S(=O)(=O)N(C)C[C@@H]2Oc3c(NC(=O)c4ccc(-c5nccs5)cc4)cccc3C(=O)N([C@H](C)CO)C[C@@H]2C)cc1	·	·	·	-16[16.7 µM]	·	·
CCCCCCSc1ccc([C@@H]2[C@H]3C(=O)N(C)C(=O)[C@H]3[C@]3(C(=O)OC)CCCCN23)cc1OC	20	-27	-17	2	-6	8
COc1ccc(NC(=O)C[C@H]2C(=O)N(c3ccc(OC)cc3)C[C@@H]2C)cc1	·	·	·	4	0	101*
O=[N+]([O-])c1cc(S(=O)(=O)C(F)(F)F)ccc1Sc1nc2ccccc2[nH]1	-9	-16	13	·	68*	·
SMILES	Arr AP2 block	PfHsp90 yeast 2	Rtt109 Vps75	HIV Env fusion	N-glyco inh	PAX8 inh HTS
C[C@@H]1CN([C@@H](C)CO)C(=O)c2cccc(NS(C)(=O)=O)c2O[C@@H]1CN(C)S(=O)(=O)c1ccccc1	·	·	·	0[16.7 µM]	·	·
COc1cccc(CNc2nc(NCC3CC3)nc3ccsc23)c1OC	·	·	·	14	-1	17
CCCCN1CC(=O)N2[C@H]3c4ccccc4OC[C@@H]3[C@H](c3ccccc3)[C@]2(C)C1=O	6	18	0	83*	4	6
CCOc1cc(S(=O)(=O)N2CCC(Cc3ccccc3)CC2)c(OCC)cc1-n1cnnn1	2	-12	55*	43	-7	·
Cc1ccc2c(c1)[C@H]1[C@H](CO2)[C@H](c2ccccc2)[C@]2(C)C(=O)Nc3ccccc3C(=O)N12	-8	-9	-3	27	13	45
COc1ccc(CCN(Cc2ccccn2)C(=S)Nc2cccc(SC)c2)cc1OC	-12	0	-5	2	2	5
COc1ccc(S(=O)(=O)/N=C2\C=C(Nc3ccc(O)cc3)C(=O)c3ccccc32)cc1	8	-4	8	75*	-19	108*
COc1ccc(CN(C)C[C@@H]2Oc3ccc(NS(=O)(=O)c4ccc(F)cc4)cc3C(=O)N([C@H](C)CO)C[C@@H]2C)cc1	·	·	·	·	·	3
Cc1noc(C)c1NC(=O)N(C)C[C@H]1OCCCC[C@H](C)Oc2ccc(NC(=O)c3ccccc3)cc2C(=O)N([C@H](C)CO)C[C@@H]1C	·	·	·	68*[16.7 µM]	·	0
COc1cccc(C2CC(c3ccc(C)cc3)n3nc(N)nc3N2)c1 (stereo not drawn)	13	·	0	66*	-6	16
CCCNC(=O)Nc1ccc2c(c1)C(=O)N(C)[C@@H]1CC[C@H](CC(=O)O)O[C@H]1CO2	·	·	·	-46[16.7 µM]	·	-8
CC(=O)c1ccc(-c2cnc3c(NC=O)cc(-c4ccccc4Oc4ccccc4)cn23)cc1	·	·	·	56*	11	84*
COc1ccc(CN(C)C[C@@H]2Oc3c(NC(=O)Nc4ccc(F)cc4)cccc3C(=O)N([C@@H](C)CO)C[C@H]2C)cc1	·	·	·	·	·	10
C[n+]1ccc(/C=C/c2c[nH]c3ccc(F)cc23)cc1	-4	3	-14	59*	-4	70*
COc1ccc2nc(NC(=O)C3CCN(S(=O)(=O)c4cccs4)CC3)sc2c1	-2	-1	1	·	-15	·

Screening data as filed in PubChem BioAssay.
